This note sets out measurements from ChEMBL document CHEMBL3046818, “Photosynthesis-Inhibiting efficiency of 4-chloro-2-(chlorophenylcarbamoyl)phenyl alkylcarbamates” (Bioorg Med Chem Lett, 2011).

Molecules are shown by their SMILES.

The term half-life denotes how long it takes for the measured level to halve. A word on the IC50: it is the concentration needed to halve the response being measured.

The nature of data set [1]: Half life in aqueous buffer solutions at pH 7 by HPLC analysis. The note with it: aqueous buffer solution. The data set is classed as ADME.
Data set [2] can be described thus: Chemical stability of the compound in aqueous buffer solutions at acidic pH by HPLC analysis. The class given is physicochemical.
In data set [3] the target is Photosystem II protein D1 (Spinacia oleracea, UniProt P69560). The data set is described as follows: Inhibition of photosystem II in Spinacia oleracea (spinach) chloroplasts assessed as reduction of photosynthetic electron transport. The gist of the method:
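PET in spinach chloroplasts read spectrophotometrically as DCPIP photoreduction in a chloroplast suspension at pH 7.2. Read within 2 min after adding the carbamate solution in DMSO. IC50 is the molar concentration giving a 50% decrease in activity relative to the untreated control.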

Data set [4] in a line: Lipophilicity, log K of the compound. The data set is classed as physicochemical. The conditions noted are these: RP-HPLC capacity factor, C18 column, methanol mobile phase. The gist of the method:
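Lipophilicity measured by RP-HPLC as capacity factor k, reported as log k.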

Data set [5] in a line: Half life in aqueous buffer solutions at pH 7.4 by HPLC analysis. The class given is ADME. The note with it: aqueous buffer solution.
The target of data set [6] is Photosystem II protein D1 (Spinacia oleracea) (UniProt P69560). The experiment in a line: Inhibition of photosystem II in Spinacia oleracea (spinach) chloroplasts assessed as restoration of photosynthetic electron transport relative to control in presence of DPC. More on the design: scale not given: the % may be the effect or the level left. The method in brief: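 Spinach chloroplasts were first treated with the carbamate, then given the artificial PS 2 donor 1,5-diphenylcarbazide (DPC). PET activity was then measured and expressed as % of the untreated control.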

Regarding `CCCCCCCCCNC(=O)Oc1ccc(Cl)cc1C(=O)Nc1ccc(Cl)c(Cl)c1`, the half-life in data set [1] is 64 h; in data set [5], 43 h. In addition, the Stability result in data set [2] is on record as “Stable”. In data set [3], the IC50 turned out to be 506 µM. Further, the “log K” value in data set [4] amounted to 1.088.

`CCCCCCCCNC(=O)Oc1ccc(Cl)cc1C(=O)Nc1ccc(Cl)cc1`: the half-life in data set [1] was 64 h; in data set [5], 43 h. Also, the Stability result in data set [2] is reported as “Stable”. The 50% inhibitory concentration (IC50) in data set [3] was determined as 7.4 µM. In addition, in data set [4], the “log K” value is recorded as 0.7899.

`CCCCCNC(=O)Oc1ccc(Cl)cc1C(=O)Nc1ccc(Cl)cc1`: the values for the half-life in data set [1] and in data set [5] were 64 h and 43 h, respectively. In data set [2], the Stability result is reported as “Stable”. In data set [3], the 50% inhibitory concentration (IC50) came out at 6.3 µM. Besides, in data set [4], the “log K” value was 0.7838.

Consider `CCNC(=O)Oc1ccc(Cl)cc1C(=O)Nc1cccc(Cl)c1`, for which the half-life was 64 h in data set [1] and 43 h in data set [5]. Moreover, in data set [2], the Stability entry is on record as “Stable”. In data set [3], the half-maximal inhibitory concentration (IC50) was found to be 15.6 µM. For the same compound, the “log K” value in data set [4] came out at 0.7523.

For `CCCCCNC(=O)Oc1ccc(Cl)cc1C(=O)Nc1cccc(Cl)c1`, the half-life was 64 h in data set [1] and 43 h in data set [5]. In addition, in data set [2], the Stability result is reported as “Stable”. Besides, in data set [3], the IC50 came out at 5.4 µM. Moreover, in data set [4], the “log K” value is given as 0.7732.

Consider `CCCCCCCCNC(=O)Oc1ccc(Cl)cc1C(=O)Nc1cccc(Cl)c1`, for which the half-life in data set [1] is 64 h; in data set [5], 43 h. Besides, the Stability entry in data set [2] is reported as “Stable”. In data set [3], the IC50 is 10.1 µM. In data set [4], the “log K” value worked out at 0.7831.

On to `CCCCNC(=O)Oc1ccc(Cl)cc1C(=O)Nc1cccc(Cl)c1`, for which the half-life was 64 h in data set [1] and 43 h in data set [5]. Moreover, in data set [2], the Stability entry is reported as “Stable”. Also, the 50% inhibitory concentration (IC50) in data set [3] turned out to be 13.4 µM. Besides, the “log K” value in data set [4] was determined as 0.7611.

On to `CCCCCCCNC(=O)Oc1ccc(Cl)cc1C(=O)Nc1ccc(Cl)c(Cl)c1`, for which the half-life in data set [1] was 64 h; in data set [5], 43 h. Also, the Stability entry in data set [2] is listed as “Stable”. Further, the half-maximal inhibitory concentration (IC50) in data set [3] came to 169 µM. Besides, the “log K” value in data set [4] is 1.0667.

For `CCCCCCCCCCNC(=O)Oc1ccc(Cl)cc1C(=O)Nc1cccc(Cl)c1`, the half-life was 64 h in data set [1] and 43 h in data set [5]. Further, in data set [2], the Stability entry was “Stable”. In addition, the IC50 in data set [3] came out at 15.8 µM. For the same compound, in data set [4], the “log K” value stood at 0.7873.

Take `CCCCCCCCCCCNC(=O)Oc1ccc(Cl)cc1C(=O)Nc1cccc(Cl)c1`: the half-life is 64 h in data set [1] and 43 h in data set [5]. For the same compound, the Stability entry in data set [2] was “Stable”. In data set [3], the concentration for half-maximal inhibition (IC50) worked out at 18.3 µM. For the same compound, the “log K” value in data set [4] was determined as 0.7902.

Turning to `CCCCCCCCNC(=O)Oc1ccc(Cl)cc1C(=O)Nc1ccc(Cl)c(Cl)c1`, the half-life in data set [1] is 64 h; in data set [5], 43 h. Also, in data set [2], the Stability result was “Stable”. For the same compound, the half-inhibitory concentration (IC50) in data set [3] was determined as 432 µM. For the same compound, the “log K” value in data set [4] stood at 1.0845.

For `CCCCCCNC(=O)Oc1ccc(Cl)cc1C(=O)Nc1ccc(Cl)c(Cl)c1`, in data set [2], the Stability result is listed as “Stable”. Further, the IC50 in data set [3] is 144 µM. For the same compound, the “log K” value in data set [4] was found to be 1.0611.

Turning to `CCCCCCCCCCCNC(=O)Oc1ccc(Cl)cc1C(=O)Nc1ccc(Cl)c(Cl)c1`, the values for the half-life in data set [1] and in data set [5] were 64 h and 43 h, respectively. Further, the Stability entry in data set [2] is given as “Stable”. Moreover, in data set [4], the “log K” value was 1.0903.

Consider `CCNC(=O)Oc1ccc(Cl)cc1C(=O)Nc1ccc(Cl)c(Cl)c1`, for which the half-life is 64 h in data set [1] and 43 h in data set [5]. In addition, the Stability result in data set [2] is “Stable”. The half-maximal inhibitory concentration (IC50) in data set [3] was 82.3 µM. The “log K” value in data set [4] was 1.0234.

Regarding `CCCCCCCCCNC(=O)Oc1ccc(Cl)cc1C(=O)Nc1cccc(Cl)c1`, the results for the half-life in data set [1] and in data set [5] were 64 h and 43 h, respectively. Besides, in data set [2], the Stability result was “Stable”. In data set [3], the IC50 was found to be 15.4 µM. Also, the “log K” value in data set [4] amounted to 0.7837.

With `CCNC(=O)Oc1ccc(Cl)cc1C(=O)Nc1ccc(Cl)cc1`, the half-life in data set [1] is 64 h; in data set [5], 43 h. Besides, the Activity in data set [6] turned out to be 94%. Further, in data set [2], the Stability result is on record as “Stable”. Also, the half-inhibitory concentration (IC50) in data set [3] was 9.7 µM. Further, the “log K” value in data set [4] is 0.7695.

On to `CCCCCCCNC(=O)Oc1ccc(Cl)cc1C(=O)Nc1ccc(Cl)cc1`, for which the half-life in data set [1] was 64 h; in data set [5], 43 h. In addition, in data set [2], the Stability result was “Stable”. The IC50 in data set [3] came to 7.1 µM. The “log K” value in data set [4] worked out at 0.7872.

With `CCCCCCCNC(=O)Oc1ccc(Cl)cc1C(=O)Nc1cccc(Cl)c1`, the half-life was 64 h in data set [1] and 43 h in data set [5]. Further, in data set [6], the Activity was 94%. The Stability entry in data set [2] is on record as “Stable”. The IC50 in data set [3] was found to be 4.9 µM. The “log K” value in data set [4] turned out to be 0.7772.

For the compound `CN(C)C(=O)Nc1ccc(Cl)c(Cl)c1` [DCMU], in data set [3], the IC50 amounted to 1.9 µM. For the same compound, the “log K” value in data set [4] came to 0.47.

With `CCCCCCCCCCNC(=O)Oc1ccc(Cl)cc1C(=O)Nc1ccc(Cl)cc1`, the half-life in data set [1] was 64 h; in data set [5], 43 h. Further, the Stability result in data set [2] was “Stable”. In addition, the IC50 in data set [3] worked out at 8.4 µM. Further, the “log K” value in data set [4] came out at 0.7942.

As for `CCCCCCNC(=O)Oc1ccc(Cl)cc1C(=O)Nc1cccc(Cl)c1`, the half-life in data set [1] was 64 h; in data set [5], 43 h. For the same compound, in data set [2], the Stability result is listed as “Stable”. Moreover, the IC50 in data set [3] came to 5.3 µM. The “log K” value in data set [4] came out at 0.7758.

Consider `CCCCCCNC(=O)Oc1ccc(Cl)cc1C(=O)Nc1ccc(Cl)cc1`, for which the half-life in data set [1] was 64 h; in data set [5], 43 h. Further, the Stability entry in data set [2] is on record as “Stable”. Further, the IC50 in data set [3] was 6.3 µM. Besides, the “log K” value in data set [4] is reported as 0.7859.

Regarding `CCCCCNC(=O)Oc1ccc(Cl)cc1C(=O)Nc1ccc(Cl)c(Cl)c1`, the half-life is 64 h in data set [1] and 43 h in data set [5]. In data set [2], the Stability result is “Stable”. For the same compound, the 50% inhibitory concentration (IC50) in data set [3] came out at 99.2 µM. Besides, the “log K” value in data set [4] came to 1.0601.

Turning to `CCCCCCCCCNC(=O)Oc1ccc(Cl)cc1C(=O)Nc1ccc(Cl)cc1`, the half-life was 64 h in data set [1] and 43 h in data set [5]. Further, the Stability result in data set [2] is “Stable”. Also, in data set [3], the IC50 was 8 µM. Further, the “log K” value in data set [4] is listed as 0.7919.

Consider `CCCCCCCCCCNC(=O)Oc1ccc(Cl)cc1C(=O)Nc1ccc(Cl)c(Cl)c1`, for which the half-life was 64 h in data set [1] and 43 h in data set [5]. The Stability entry in data set [2] is listed as “Stable”. The “log K” value in data set [4] was 1.0894.

As to `CCCCCCCCCCCNC(=O)Oc1ccc(Cl)cc1C(=O)Nc1ccc(Cl)cc1`, the values for the half-life in data set [1] and in data set [5] were 64 h and 43 h, respectively. Also, in data set [2], the Stability result is on record as “Stable”. Also, the IC50 in data set [3] amounted to 10.5 µM. In addition, in data set [4], the “log K” value was found to be 0.7947.
